Measurements taken from ChEMBL document CHEMBL3120154, “2-[N-Alkyl(R-phenyl)-aminomethyl]-3-phenyl-7-trifluoromethylquinoxalines as anticancer agents inhibitors of folate enzymes” (Eur J Med Chem, 2014).

What was measured:
Assay type in all cases: functional
NCI-H522 = experiment: Cytotoxicity against human NCI-H522 cells at 10^-4 M after 48 hrs by SRB assay; conditions: NCI-H522, 48 h, read-out: GI
Outline: (§1)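 Run in the NCI 60-cell-line screen after a three-line prescreen. Cells got a 48 h drug exposure; viability/growth was estimated with the sulforhodamine B protein assay. Growth inhibition (I%) was recorded at 100, 10, 1, 0.1 and 0.01 micromolar. Percent growth is relative to untreated control cells, and negative values indicate cell kill.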

NCI-H226 = experiment: Cytotoxicity against human NCI-H226 cells at 10^-4 M after 48 hrs by SRB assay; conditions: NCI-H226, 48 h, read-out: GI; outline: as §1
HOP-62 = experiment: Cytotoxicity against human HOP62 cells at 10^-4 M after 48 hrs by SRB assay; conditions: HOP-62, 48 h, read-out: GI
Outline: (§2)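 Run by NCI on its 60-line human tumor cell panel, after a three-cell-line prescreen. Cells were exposed to drug for 48 h over a 5-log range: 100, 10, 1, 0.1 and 0.01 micromolar. Growth was estimated by sulforhodamine B (SRB) protein staining. Percent growth inhibition (I%) was recorded at each concentration relative to untreated control cells.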

A498 = experiment: Cytotoxicity against human A498 cells at 10^-4 M after 48 hrs by SRB assay; conditions: A498, 48 h, read-out: GI; outline: as §2
SW-620 = experiment: Cytotoxicity against human SW620 cells at 10^-5 M after 48 hrs by SRB assay; conditions: SW-620, 48 h, read-out: GI
[1] = Cytotoxicity against human Hs578T cells at 10^-4 M after 48 hrs by SRB assay; conditions: Hs-578T, read-out: GI; outline: as §2
[2] = Cytotoxicity against human OVCAR4 cells at 10^-4 M after 48 hrs by SRB assay; conditions: OVCAR-4, 48 h, read-out: GI
Outline: (§3)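 Second-stage screen in the 60-cell-line human tumor panel at NCI, over a 5-log range (100, 10, 1, 0.1, 0.01 micromolar). Cells were exposed to drug for 48 h and growth was estimated with a sulforhodamine B protein stain. The value is percent growth inhibition at each concentration.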

CAKI-1 = experiment: Cytotoxicity against human Caki1 cells at 10^-4 M after 48 hrs by SRB assay; conditions: CAKI-1, 48 h, read-out: GI; outline: as §2
KM12 = experiment: Cytotoxicity against human KM12 cells at 10^-4 M after 48 hrs by SRB assay; conditions: KM12, 48 h, read-out: GI; outline: as §1
NCI-H322M [3] = experiment: Cytotoxicity against human NCI-H322M cells at 10^-4 M after 48 hrs by SRB assay; conditions: read-out: GI; outline: as §1
HCT-15 = experiment: Cytotoxicity against human HCT15 cells at 10^-4 M after 48 hrs by SRB assay; conditions: HCT-15, 48 h, read-out: GI; outline: as §2
HCC 2998 = experiment: Cytotoxicity against human HCC2998 cells at 10^-4 M after 48 hrs by SRB assay; conditions: HCC 2998, 48 h, read-out: GI; outline: as §2
NCI-H322M [4] = experiment: Cytotoxicity against human NCI-H322M cells at 10^-6 M after 48 hrs by SRB assay; conditions: read-out: GI; outline: as §1
[5] = Cytotoxicity against human UACC257 cells at 10^-4 M after 48 hrs by SRB assay; conditions: UACC-257, 48 h, read-out: GI; outline: as §3
SN12C = experiment: Cytotoxicity against human SN12C cells at 10^-4 M after 48 hrs by SRB assay; conditions: read-out: GI; outline: as §3
SF-268 = experiment: Cytotoxicity against human SF268 cells assessed as cell growth at 10^-4 M after 48 hrs by alamar blue assay relative to untreated control; conditions: SF-268, 48 h, read-out: Activity
Outline: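 Three-cell-line prescreen at NCI. Each line was seeded and pre-incubated, then given a single concentration (10^-4 or 10^-5 M) and incubated for 48 h. The end-point was alamar blue. The value is percent growth of treated cells versus untreated control cells, with negative numbers indicating cell kill.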

NCI-H23 = experiment: Cytotoxicity against human NCI-H23 cells at 10^-4 M after 48 hrs by SRB assay; conditions: NCI-H23, 48 h, read-out: GI; outline: as §1
A549 = experiment: Cytotoxicity against human A549 cells at 10^-4 M after 48 hrs by SRB assay; conditions: A549, 48 h, read-out: GI; outline: as §2
CCRF-CEM = experiment: Cytotoxicity against human CCRF-CEM cells at 10^-6 M after 48 hrs by SRB assay; conditions: read-out: GI; outline: as §2
SF-295 = experiment: Cytotoxicity against human SF295 cells at 10^-4 M after 48 hrs by SRB assay; conditions: SF-295, 48 h, read-out: GI; outline: as §3
SNB-19 = experiment: Cytotoxicity against human SNB19 cells at 10^-4 M after 48 hrs by SRB assay; conditions: SNB-19, 48 h, read-out: GI; outline: as §3
NCI-H460 = experiment: Cytotoxicity against human NCI-H460 cells at 10^-4 M after 48 hrs by SRB assay; conditions: NCI-H460, 48 h, read-out: GI; outline: as §1
MDA-MB-435 = experiment: Cytotoxicity against human MDA-MB-435 cells at 10^-4 M after 48 hrs by SRB assay; conditions: MDA-MB-435, 48 h, read-out: GI; outline: as §1
SK-MEL-28 = experiment: Cytotoxicity against human SK-MEL-28 cells at 10^-4 M after 48 hrs by SRB assay; conditions: SK-MEL-28, 48 h, read-out: GI; outline: as §3
HT-29 = experiment: Cytotoxicity against human HT-29 cells at 10^-4 M after 48 hrs by SRB assay; conditions: HT-29, 48 h, read-out: GI; outline: as §2
COLO 205 = experiment: Cytotoxicity against human COLO205 cells at 10^-4 M after 48 hrs by SRB assay; conditions: COLO 205, 48 h, read-out: GI; outline: as §2
786-0 = experiment: Cytotoxicity against human 786-0 cells at 10^-4 M after 48 hrs by SRB assay; conditions: 786-0, 48 h, read-out: GI; outline: as §2
SK-OV-3 = experiment: Cytotoxicity against human SKOV3 cells at 10^-4 M after 48 hrs by SRB assay; conditions: SK-OV-3, 48 h, read-out: GI; outline: as §3
LOX IMVI = experiment: Cytotoxicity against human LOXIMVI cells at 10^-4 M after 48 hrs by SRB assay; conditions: read-out: GI; outline: as §1
HL-60(TB) = experiment: Cytotoxicity against human HL-60(TB) cells at 10^-4 M after 48 hrs by SRB assay; conditions: HL-60, 48 h, read-out: GI
Outline: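 NCI 60-human-tumour-cell-line screen run over a 5-log dose range (100, 10, 1, 0.1 and 0.01 µM). Cells were exposed to drug for 48 h. Growth was estimated by sulforhodamine B protein staining. Values are percent growth inhibition at each concentration, relative to untreated control cells.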

SF-539 = experiment: Cytotoxicity against human SF539 cells at 10^-4 M after 48 hrs by SRB assay; conditions: SF-539, 48 h, read-out: GI; outline: as §3
RXF 393 = experiment: Cytotoxicity against human RXF393 cells at 10^-4 M after 48 hrs by SRB assay; conditions: RXF 393, 48 h, read-out: GI; outline: as §3

CCN(Cc1nc2cc(C(F)(F)F)ccc2nc1-c1ccccc1)c1ccc(OC)c(OC)c1
inhibition of growth at 100 µM (NCI-H522): 164% | inhibition of growth at 100 µM (NCI-H226): 179% | inhibition of growth at 100 µM (HOP-62): 195% | inhibition of growth at 100 µM (A498): 180% | inhibition of growth at 10 µM (SW-620): 18% | inhibition of growth at 100 µM [1]: 162% | inhibition of growth at 100 µM [2]: 76% | inhibition of growth at 100 µM (CAKI-1): 117% | inhibition of growth at 100 µM (KM12): 153% | inhibition of growth at 100 µM (NCI-H322M [3]): 96% | inhibition of growth at 100 µM (HCT-15): 171% | inhibition of growth at 100 µM (HCC 2998): 174% | inhibition of growth at 1 µM (NCI-H322M [4]): < 40% | inhibition of growth at 100 µM [5]: 192% | inhibition of growth at 100 µM (SN12C): 189% | growth at 100 µM (SF-268): 0% | inhibition of growth at 100 µM (NCI-H23): 158% | inhibition of growth at 100 µM (A549): 177% | inhibition of growth at 1 µM (CCRF-CEM): < 40% | inhibition of growth at 100 µM (SF-295): 181% | inhibition of growth at 100 µM (SNB-19): 148% | inhibition of growth at 100 µM (NCI-H460): 97% | inhibition of growth at 100 µM (MDA-MB-435): 183% | inhibition of growth at 100 µM (SK-MEL-28): 112% | inhibition of growth at 100 µM (HT-29): 97% | inhibition of growth at 100 µM (COLO 205): 92% | inhibition of growth at 100 µM (786-0): 191% | inhibition of growth at 100 µM (SK-OV-3): 83% | inhibition of growth at 100 µM (LOX IMVI): 200% | inhibition of growth at 100 µM (HL-60(TB)): 153% | inhibition of growth at 100 µM (SF-539): 176% | inhibition of growth at 100 µM (RXF 393): 179%
